Drawing on ChEMBL document CHEMBL4219168, “Design, synthesis, and evaluation of l-cystine diamides as l-cystine crystallization inhibitors for cystinuria” (Bioorg Med Chem Lett, 2018), this text covers fold change (FC), inhibition and EC2 for 13 compounds.

Calls of active or inactive are those of the source. The calls are words filed in the database; no cut-off is given here.

For the first assay, the system named is Cystine. Nature of the assay: Inhibition of L-cystine crystallization assessed as increase in apparent aqueous solubility after 72 hrs by fluorescence assay relative to CDME. An outline of the steps: (§1)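 Dose-response curves were run in supersaturated aqueous L-cystine, with apparent solubility read by fluorescence assay. EC2x is the effective concentration that doubles the apparent solubility of L-cystine in water. The ratio is the potency gain over the CDME control.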
Regarding `N[C@@H](CSSC[C@H](N)C(=O)N1CCCCC1)C(=O)N1CCCCC1`, the fold change (FC) was 4.

As to `CN1CCN(C(=O)[C@@H](N)CSSC[C@H](N)C(=O)N2CCN(C)CC2)CC1`, the fold change (FC) amounted to 24.5.

Consider `N[C@@H](CSSC[C@H](N)C(=O)NCCO)C(=O)NCCO`, for which the fold change (FC) came to 3.2.

For `N[C@@H](CSSC[C@H](N)C(=O)NC1CC1)C(=O)NC1CC1`, the fold change (FC) turned out to be 1.8.

Regarding `N[C@@H](CSSC[C@H](N)C(=O)N1CCOCC1)C(=O)N1CCOCC1`, the fold change (FC) is 7.4.

In another assay the test system is Cystine. Nature of the assay: Inhibition of L-cystine crystallization assessed as increase in apparent aqueous solubility at 2 to 10 uM after 72 hrs by fluorescence assay. An outline of the steps: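 Supersaturated L-cystine in Millipore water was spiked 1:100 with 1 mM or 200 μM diamide stock, giving final 10 μM or 2 μM. Mixtures were held at 25 °C for 72 h. Apparent L-cystine solubility was then read with an in-house fluorescence assay. CDME served as positive control and water as blank.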
With `CN[C@@H](CSSC[C@H](NC)C(=O)N1CCCCC1)C(=O)N1CCCCC1`, the inhibition entry is “inactive”.

`CCN(CC)C(=O)[C@H](CSSC[C@H](NC)C(=O)N(CC)CC)NC`: the inhibition entry is “inactive”.

Turning to `CN[C@@H](CSSC[C@H](NC)C(=O)N(C)C)C(=O)N(C)C`, the inhibition result was “inactive”.

Regarding `CN[C@@H](CSSC[C@H](NC)C(=O)NC1CC1)C(=O)NC1CC1`, the inhibition entry is “inactive”.

In the case of `CN[C@@H](CSSC[C@H](NC)C(=O)NCCO)C(=O)NCCO`, the inhibition result is “inactive”.

For `CN[C@@H](CSSC[C@H](NC)C(=O)N1CCCC1)C(=O)N1CCCC1`, the inhibition entry is “inactive”.

For `CN[C@@H](CSSC[C@H](NC)C(=O)N1CCOCC1)C(=O)N1CCOCC1`, the inhibition entry is “inactive”.

In the next assay the test system is Cystine. The experiment in a line: Inhibition of L-cystine crystallization assessed as increase in apparent aqueous solubility at 2 to 10 uM after 72 hrs by fluorescence assay relative to CDME.
Consider `CN[C@@H](CSSC[C@H](NC)C(=O)N1CCCCC1)C(=O)N1CCCCC1`, for which the inhibition result was “inactive”.

Turning to `CCN(CC)C(=O)[C@H](CSSC[C@H](NC)C(=O)N(CC)CC)NC`, the inhibition result was “inactive”.

For `CN[C@@H](CSSC[C@H](NC)C(=O)N(C)C)C(=O)N(C)C`, the inhibition entry was “inactive”.

For the compound `CN[C@@H](CSSC[C@H](NC)C(=O)NC1CC1)C(=O)NC1CC1`, the inhibition result was “inactive”.

With `CN[C@@H](CSSC[C@H](NC)C(=O)NCCO)C(=O)NCCO`, the inhibition entry was “inactive”.

As to `CN[C@@H](CSSC[C@H](NC)C(=O)N1CCCC1)C(=O)N1CCCC1`, the inhibition entry was “inactive”.

`CN[C@@H](CSSC[C@H](NC)C(=O)N1CCOCC1)C(=O)N1CCOCC1`: the inhibition entry is “inactive”.

A further assay deals with Cystine. Nature of the assay: Inhibition of L-cystine crystallization assessed as increase in apparent aqueous solubility after 72 hrs by fluorescence assay. An outline of the steps: as §1
Consider `N[C@@H](CSSC[C@H](N)C(=O)N1CCCCC1)C(=O)N1CCCCC1`, for which the EC2 came out at 1.59 µM.

As for `CN1CCN(C(=O)[C@@H](N)CSSC[C@H](N)C(=O)N2CCN(C)CC2)CC1`, the EC2 turned out to be 0.26 µM.

On to `N[C@@H](CSSC[C@H](N)C(=O)NCCO)C(=O)NCCO`, for which the EC2 is 2.02 µM.

On to `COC(=O)[C@@H](N)CSSC[C@H](N)C(=O)OC`, for which the EC2 was 6.37 µM.

As to `N[C@@H](CSSC[C@H](N)C(=O)NC1CC1)C(=O)NC1CC1`, the EC2 was 3.53 µM.

Consider `N[C@@H](CSSC[C@H](N)C(=O)N1CCOCC1)C(=O)N1CCOCC1`, for which the EC2 came out at 0.86 µM.
